# Source: ChEMBL document CHEMBL1144735, “Design, synthesis, and evaluation of trifluoromethyl ketones as inhibitors of SARS-CoV 3CL protease” (Bioorg Med Chem, 2008)
# pIC50: −log10 of the molar value.
# Biological target: Replicase polyprotein 1a (Severe acute respiratory syndrome-related coronavirus, UniProt P0C6U8)
# Test: Inhibition of SARS-CoV 3CL protease
# Summary of the method: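 Purified SARS-CoV 3CL protease (50 nM) with 6 μM fluorogenic substrate peptide in 20 mM Bis–Tris pH 7.0 at 25 °C. Initial velocities were read across inhibitor concentrations and fitted for IC50.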
row,SMILES,pIC50
1,CC(C)C[C@H](NC(=O)[C@@H](NC(=O)[C@H](C)NC(=O)OCc1ccccc1)C(C)C)C(=O)N[C@@H](Cc1ccccc1)C(=O)C(F)(F)F (mixture of isomers),5.00
2,C[C@H](NC(=O)[C@@H](N)CCC(=O)O)C(=O)NCC(=O)C(F)(F)F,4.30
3,CC(C)C[C@H](NC(=O)OC(C)(C)C)C(=O)NC(C)C(=O)C(F)(F)F (mixture of isomers),4.40
4,CC(C)C[C@H](NC(=O)OCc1ccccc1)C(=O)NC(Cc1ccccc1)C(=O)C(F)(F)F (mixture of isomers),4.82
5,O=C(N[C@@H](Cc1ccccc1)C(=O)NC(Cc1ccccc1)C(=O)C(F)(F)F)OCc1ccccc1 (mixture of isomers),4.70
6,CCCCCCCCCC(=O)N[C@@H](CC(C)C)C(=O)NC(Cc1ccccc1)C(=O)C(F)(F)F (mixture of isomers),4.30
7,C[C@H](NC(=O)[C@H](CCC(=O)OC(C)(C)C)NC(=O)OC(C)(C)C)C(=O)NCC(=O)C(F)(F)F,4.40
8,CCCCCCCCC(=O)N[C@@H](CC(C)C)C(=O)NC(Cc1ccccc1)C(=O)C(F)(F)F (stereo partly drawn),< 4.30
